These results are taken from article PMC9575670 (Journal of Medicinal Chemistry, 2022).

Experiment [1] concerns pancreatic cancer (ASPC-1) cell line. The experiment is described as follows: MTT in vitro antiproliferation assay, ASPC-1. The class given is cell-based. The conditions noted are these: Homo sapiens, ASPC1, 24 h, read-out: IC50 ± SD ASPC-1.
Experiment [2] concerns lung cancer (A549) cell line. The experiment is described as follows: MTT in vitro antiproliferation assay, A549. Format: cell-based, human. The note with it: for IC50: Homo sapiens, A549, 24 h, read-out: IC50 ± SD A549; for selectivity index (SI), cancer cells (A549) over normal cells (MRC-5): IC50 MRC-5 / IC50 A549.
The subject of experiment [3] is breast cancer (MCF-7) cell line. The experiment can be described thus: MTT in vitro antiproliferation assay, MCF-7. The conditions noted are these: Homo sapiens, MCF7, 24 h, read-out: IC50 ± SD MCF-7. The class given is cell-based.
The subject of experiment [4] is lung normal (MRC-5) cell line. The experiment is described as follows: MTT in vitro antiproliferation assay, MRC-5. Format: cell-based. The conditions noted are these: Homo sapiens, MRC5, 24 h, read-out: IC50 ± SD MRC-5.
Experiment [5] relates to colon cancer (HCT 116) cell line. The experiment can be described thus: MTT in vitro antiproliferation assay, HCT 116. Format: cell-based. The note with it: Homo sapiens, HCT-116, 24 h, read-out: IC50 ± SD HCT 116.
The subject of experiment [6] is cancer cell lines (ASPC-1, A549, MCF-7, HCT 116). The experiment is described as follows: MTT in vitro antiproliferation assay, cancer cell line panel. The class given is cell-based, human. The conditions noted are these: for selectivity index (SI) / cancer cell selectivity over normal cells (MRC-5), range: range over cancer cell lines vs MRC-5; for IC50: Homo sapiens, 24 h, read-out: IC50 values in cancer cell lines (range).

Experiment [7] relates to tubulin. The experiment is described as follows: In vitro tubulin polymerization assay. The class given is biochemical. The conditions noted are these: 20 μM, compared to vehicle control.
The test system of experiment [8] is lung normal IMR-90 cell line. The experiment is described as follows: MTT in vitro antiproliferation assay, IMR-90. Format: cell-based. The note with it: Homo sapiens, IMR-90, 24 h, read-out: IC50 ± SD IMR-90.
In experiment [9] the test system is MCF-7 cells. The experiment is described as follows: Cell cycle analysis by flow cytometry. Format: cell-based, human. The note with it: MCF-7, up to 1.0 μM, 24 h, compared to vehicle. On the technique in general: A flow cytometer gives signals particle by particle.
The subject of experiment [10] is A549 cells. The experiment can be described thus: Cell cycle analysis by flow cytometry. Format: cell-based, human. The conditions noted are these: A549, up to 1.0 μM, 24 h, compared to vehicle.
In experiment [11] the test system is normal CCD-18Co cell line. The experiment can be described thus: MTT in vitro antiproliferation assay, CCD-18Co. The class given is cell-based. The note with it: Homo sapiens, 24 h, read-out: IC50 ± SD CCD-18Co.
Experiment [12] concerns 4T1 cells tumor. The experiment is described as follows: In vivo antitumor activity, 4T1 xenograft model, 11 day study. The arrangement: species or system BALB/c mice. The conditions noted are these: G4 DOX: 2 mg/kg IP once in 3 days. Put shortly:
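BALB/c mice received 4T1 cells (1 × 10^5/mouse) subcutaneously into the left mammary fat pad. Caliper volume = length × width²/2. At about 50 mm³, mice were allocated to four groups, unrandomized and unblinded. All dosing was IP: 0.9% saline vehicle; test compound 0.711 or 1.422 mg/kg (days 1–3) then 14.22 or 28.44 mg/kg (days 4–11); doxorubicin 2 mg/kg every 3 days. Tumours were excised on day 12 and volume and mass measured; one-way ANOVA.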

By IC50 is commonly meant the point on the concentration scale where inhibition reaches its midpoint. For the compound `COC(=O)Nc1nc2ccc(C(=O)c3cccs3)cc2[nH]1` [NOZ, nocodazole], the IC50 in experiment [1] came out at 10.5 µM; in experiment [2], 10.8 µM; in [3], 7.41 µM; in experiment [4], 12 µM; in [5], 6.82 µM. Moreover, in experiment [2], the “selectivity index (SI), cancer cells (A549) over normal cells (MRC-5)” value is listed as 1.2. For the same compound, the “selectivity index (SI) / cancer cell selectivity over normal cells (MRC-5), range” value in experiment [6] is recorded as 1.1–1.8. Moreover, in experiment [7], the “effect on tubulin polymerization” value is recorded as “inhibited”.

Consider `CCCSc1ccc2nc(NC(=O)OC)[nH]c2c1` [Al, albendazole], for which the IC50 in [1] turned out to be 56.3 µM; in experiment [2], 72.4 µM; in [8], 285 µM; in [3] it was 59 µM; in experiment [4], 96.1 µM; in [5], 52.7 µM. The IC50 is 52.7 to 72.4 µM in experiment [6] and 119 µM in experiment [11]. In experiment [2], the “selectivity index (SI), cancer cells (A549) over normal cells (MRC-5)” value stood at 1.32. The “accumulation of cells in the G2/M phase” value in [9] and in experiment [10] was “slight accumulation of cells in the G2/M phase” throughout. Also, the “times lower activity than the CLC and NOZ” value in [6] (IC50 comparison) is listed as 7–10. Besides, the “effect on tubulin polymerization” value in [7] was “inhibition of tubulin polymerization”.

For the compound `CC(=O)O[C@H]1C(=O)[C@@]2(C)[C@H]([C@H](OC(=O)c3ccccc3)[C@]3(O)C[C@H](OC(=O)[C@H](O)[C@@H](NC(=O)c4ccccc4)c4ccccc4)C(C)=C1C3(C)C)[C@]1(OC(C)=O)CO[C@@H]1C[C@@H]2O` [PCL, paclitaxel], the “effect on tubulin polymerization” value in experiment [7] is listed as “enhanced the tubulin polymerization”.

As to `COc1cccc2c1C(=O)c1c(O)c3c(c(O)c1C2=O)C[C@@](O)(C(=O)CO)C[C@@H]3O[C@H]1C[C@H](N)[C@H](O)[C@H](C)O1` [doxorubicin], in [12], the “average tumor mass reduction at the endpoint” value is on record as 14.5% and the “average tumor volume reduction at the endpoint compared to G1” value is 29.4%.

As for `CCCSc1ccc2[nH]c(N[C@H]3O[C@@H](CO)[C@H](O)[C@@H](O)[C@@H]3O)nc2c1` [Al–G, albendazole amine glucose conjugate], the IC50 is 182 µM in experiment [1]; 139 µM in experiment [2]; greater than 1000 µM in experiment [8]; 131 µM in experiment [3]; 895 µM in experiment [4]; 156 µM in [5]. Further, the values for the IC50 in [6] and in [11] were 131 to 182 µM and 701 µM, respectively. For the same compound, the “accumulation of cells in the G2/M phase” value in experiment [9] and in [10] was “slight accumulation of cells in the G2/M phase” in each case. Moreover, in experiment [6], the “selectivity index (SI) / cancer cell selectivity over normal cells (MRC-5), range” value is “five to seven times”. Further, the “effect on tubulin polymerization” value in experiment [7] is listed as “inhibition of tubulin polymerization”.
